Hits are enriched below; roughly 2.7% of the tested compounds scored in any of these assays.
NTR1 ag – agonists of human NTR1, primary screen, imaging, U2OS cells, beta-arrestin-GFP, high content; 330,000 compounds, 0.17% hits; activation, % at 20 µM; Neurotensin receptor type 1 (Homo sapiens), P30989; NTR1-U2OS beta-arrestin-GFP spot imaging, agonist mode;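 active = activation at or above 40% of the spot to cytoplasm intensity ratio, with at least 20 cells analyzed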;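 note: 0% = DMSO without peptide and 100% = 100 nM NTR1 peptide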
Lipid droplet – inhibitors of hepatocyte lipid droplet formation, primary screen, imaging, high-throughput imaging, BODIPY stain; AML12 mouse hepatocytes, oleate lipid droplets; inhibition, % at 6.5 µM; 240,000 compounds, 0.4% hits; AID 1656, 2009;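 active = lipid droplet intensity inhibited by at least 50%, with more than 500 cells counted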
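Material: mouse AML12 hepatocyte cell line, fixed after treatment; Timing: compound with oleate, overnight; Technique: high-content imaging of BODIPY-stained droplets and DAPI nuclei; Probe or stimulus: oleate, 100 µM final; Dosing: compound at 6.5 µM only.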
PREPL inh – PREPL enzyme inhibitors, primary screen, biochemical, fluorescence polarization; AID 2751, 2010; Prolyl endopeptidase-like (Homo sapiens), Q4J6C6; recombinant PREPL, fluorescence polarization activity-based probe; inhibition, % at 5.96 µM; 320,000 compounds, 0.68% hits; in the data active = inhibition above about 43%;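 note: 0% = enzyme with DMSO and 100% = wells lacking enzyme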
m5-HT2A agonist – mouse Htr2a agonists via beta-arrestin recruitment, primary screen, cell-based, luminescence; 5-hydroxytryptamine receptor 2A (Mus musculus), P35363; CHO-K1 mHTR2A beta-arrestin complementation; percent of 30 µM serotonin response; activation, % at 7.6 µM; 360,000 compounds, 0.66% hits; AID 624169, 2012;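 active = activation above a run cutoff, the mean activation of all tested compounds plus 3 SD, cut at about 14% in these data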;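 note: 0% = plate median of compound wells and 100% = 30 µM serotonin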
MC4R barr agon – MC4R agonists recruiting beta-arrestin, primary screen, cell-based, luminescence, agonist arm of biased-ligand search; Melanocortin receptor 4 (Homo sapiens), P32245; U2OS MC4R beta-arrestin complementation; percent of melanotan II response, DMSO zero; activation, % at 8.9 µM; 360,000 compounds, 0.98% hits; AID 540308, 2011;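 active = activation above a per-plate cutoff, the mean activation of sample wells on that plate plus 3 SD, cut at about 8% in these data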
Target sequence (P32245 whole entry, looked up): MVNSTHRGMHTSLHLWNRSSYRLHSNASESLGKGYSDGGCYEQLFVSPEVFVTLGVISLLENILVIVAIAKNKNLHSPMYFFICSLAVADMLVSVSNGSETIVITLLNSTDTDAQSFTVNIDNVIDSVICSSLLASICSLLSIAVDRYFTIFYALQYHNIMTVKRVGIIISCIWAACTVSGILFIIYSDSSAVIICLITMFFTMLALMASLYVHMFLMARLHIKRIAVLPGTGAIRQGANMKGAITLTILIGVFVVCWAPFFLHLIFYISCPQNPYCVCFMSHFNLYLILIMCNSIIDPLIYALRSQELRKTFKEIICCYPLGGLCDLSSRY
MC4R antag cAMP – MC4R antagonists of cAMP signaling, primary screen, cell-based, TR-FRET, antagonist arm of biased-ligand search | MC4R-expressing cells, MTII-stimulated cAMP, LANCE TR-FRET | inhibition, % at 6.5 µM | 360,000 compounds, 0.48% hits | AID 540295, 2011;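 active = inhibition above its plate's cutoff, the mean of tested wells on that plate plus 3 SD, cut at about 29% in these data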;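 note: 0% = Melanotan II alone and 100% = Melanotan II plus saturating MCL0020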
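System – human MC4R-expressing U2OS cells · Also added – Melanotan II · Dosing – one concentration, 6.5 µM nominal · Timing – 30-min compound, 1-h challenge, 1-h detection, room temperature · Measured by – Eu-cAMP/anti-cAMP TR-FRET, emission 671 nm · Replicates – singlicate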
MOR ag counter – OPRM1 agonists via beta-arrestin recruitment, confirmation, counter-screen for mouse HTR2A agonist project, cell-based, luminescence, single concentration; AID 624380, 2012; activation, % at 9.3 µM; U2OS OPRM1 beta-arrestin PathHunter; DMSO 0%, DAMGO 9.3 µM 100%; 2,300 compounds, 5.3% hits; shares compounds with m5-HT2A agonist;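 active = mean activation above the mean of DMSO-only wells plus 3 SD, cut at about 0.5% in these data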
Target sequence (P35372 whole entry, looked up): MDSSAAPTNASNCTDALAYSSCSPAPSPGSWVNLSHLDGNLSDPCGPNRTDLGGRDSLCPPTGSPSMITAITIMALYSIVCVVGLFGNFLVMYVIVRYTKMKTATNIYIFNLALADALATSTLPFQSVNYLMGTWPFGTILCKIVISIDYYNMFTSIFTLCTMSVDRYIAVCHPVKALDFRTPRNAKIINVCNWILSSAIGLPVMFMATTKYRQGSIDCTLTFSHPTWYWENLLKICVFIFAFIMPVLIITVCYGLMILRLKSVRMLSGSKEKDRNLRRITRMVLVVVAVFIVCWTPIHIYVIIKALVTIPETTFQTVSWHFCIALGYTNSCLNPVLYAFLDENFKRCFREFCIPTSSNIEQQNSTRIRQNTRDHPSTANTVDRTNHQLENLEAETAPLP
HTR2A ag conf – mouse HTR2A agonists, beta-arrestin recruitment, confirmation, cell-based, luminescence, CHO-K1 PathHunter, triplicate. shares compounds with m5-HT2A agonist. DMSO 0%, 30 µM serotonin 100%. activation, % at 7.6 µM. 2,300 compounds, 19% hits;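 active = mean activation across triplicates above the hit threshold derived in the original primary screen, cut at about 15% in these data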
Active calls of the source: *; nt = no result shown.

SMILES | NTR1 ag | Lipid droplet | PREPL inh | m5-HT2A agonist | MC4R barr agon | MC4R antag cAMP | MOR ag counter | HTR2A ag conf
CC(/C=N/NC(=O)c1nn(C)c(C)c1Br)=C\c1ccccc1 | 3 | -10 | 9 | -5 | -3 | 0 | nt | nt
COc1cc(C=NNc2ccccc2[N+](=O)[O-])cc(OC)c1OC | nt | nt | nt | 2 | -2 | -3 | nt | nt
C=CCc1cccc2cc(C(=O)O)c(=O)oc12 | -1 | -8 | 3 | -3 | -1 | 10 | nt | nt
O=C(CCNC(=O)C1CCN(S(=O)(=O)c2ccccc2)CC1)NCCc1ccc(Cl)cc1 | 3 | 11 | 28 | -4 | -2 | 2 | nt | nt
C[C@H](NC(=O)c1ncn2c1c(=O)[nH]c1ccc(Br)cc12)c1ccccc1 | nt | nt | nt | 0 | 0 | -1 | nt | nt
O=C(O)CCC(=O)Nc1ccc(C(=O)OCC(=O)c2ccc(Cl)cc2Cl)cc1 | -1 | -32 | -27 | -3 | -4 | 1 | nt | nt
COc1ccc(C2CC(c3ccc4ccccc4c3)=NN2C(=O)COC(=O)C2CCC(=O)N2)cc1 (stereo unspecified) | 3 | 10 | -11 | 15* | -1 | 0 | 0 | -1
O=C(Nc1cccnc1)c1cc(-c2cccc(Br)c2)nc2ccccc12 | 10 | -58 | -6 | 0 | 3 | 4 | nt | nt
O=C(NCCc1ccccc1)C(=O)NCC1CCCN1S(=O)(=O)c1cccs1 (stereo unspecified) | -1 | nt | -5 | 7 | -3 | -9 | nt | nt
O=C(Nc1nc2c(F)cccc2s1)C1CC1 | 0 | 0 | -1 | 1 | 0 | 4 | nt | nt
CC(C)N1C(=O)CCC1C(=O)NCc1cccs1 (stereo unspecified) | 3 | 4 | -2 | 23* | -1 | 7 | -1 | -3
Cc1onc(-c2ccccc2)c1C(=O)Nc1ccc(NC(=O)c2c(-c3ccccc3)noc2C)cc1 | 2 | nt | 4 | 19* | 0 | 10 | 0 | -4
Cc1nc2c(nnn2Cc2c(Cl)cccc2Cl)c(=O)[nH]1 | 1 | 7 | 8 | 19* | 1 | -4 | 0 | 5
CCOC(=O)c1ccc(NC(=O)COc2ccc(-n3cnnn3)cc2)cc1 | 0 | 2 | 8 | 17* | 1 | -1 | 0 | 15*
O=C(NC1CCC(O)CC1)c1ccc(NS(=O)(=O)c2cccc([N+](=O)[O-])c2)cc1 (stereo unspecified) | -3 | nt | 20 | 15* | 0 | 8 | 0 | -4
CCOC(=O)CCC(=O)Nc1ccc(S(=O)(=O)Nc2cc(OC)nc(OC)n2)cc1 | 1 | 6 | -2 | 22* | -1 | 2 | -1 | -4
Cc1cc(C(=O)Nc2ccc(N3CCCC3)c(Cl)c2)ccc1[N+](=O)[O-] | 6 | -5 | 19 | -5 | -1 | 5 | nt | nt
Cc1ccc(CNC(=O)/C=C/c2ccc(S(=O)(=O)N3CCOCC3)cc2)cc1 | 0 | 14 | -2 | -4 | -2 | 27 | nt | nt
Cc1nc2ccccc2nc1OCc1ccccc1 | 1 | 7 | 4 | 3 | 1 | -7 | nt | nt
Cc1ccccc1-n1ccnc1SCC(=O)O | -1 | 5 | 4 | 17* | 3 | 7 | -1 | -5
Cc1cc2ccccc2nc1SCC(=O)NC1CCCC1 | nt | -7 | 10 | -3 | -1 | 11 | nt | nt
CCOc1ccccc1CN1CCNC(=O)C1CC(=O)NCc1cc(C)n(C)n1 (stereo unspecified) | 0 | -6 | 3 | -5 | -2 | 0 | nt | nt
CCCc1[nH]nc2c1C(c1ccsc1)C(C#N)=C(N)O2 (stereo unspecified) | 4 | 2 | 0 | 21* | -3 | 11 | -1 | -4
Cc1cccc(C2CN(C)CCc3c2cc(O)c(O)c3Cl)c1 (stereo unspecified) | 0 | nt | 7 | 22* | 0 | 4 | 0 | 34*
CCOc1ccccc1C=C1CCc2ccccc2C1=O | nt | nt | nt | 30* | 0 | 0 | 0 | 9
SMILES | NTR1 ag | Lipid droplet | PREPL inh | m5-HT2A agonist | MC4R barr agon | MC4R antag cAMP | MOR ag counter | HTR2A ag conf
O=C1NC(=O)C2(CCCCCCC2)N1 | nt | nt | nt | -1 | -2 | 5 | nt | nt
CCn1c(SCC(=O)c2cccs2)nnc1-c1ccco1 | 1 | nt | 6 | 16* | -2 | 11 | -1 | 4
COc1ccccc1CC(=O)NNC(=O)c1cccs1 | 3 | 8 | 2 | 15* | -2 | 6 | -1 | -1
O=C(c1ccc(OCc2cn3ccccc3n2)cc1)N1CCN(S(=O)(=O)c2ccccc2F)CC1 | 1 | nt | nt | 20* | -2 | -3 | 0 | -2
COCCn1c(Cc2ccccc2)nnc1SCC(=O)NC1CCCCC1 | 0 | 5 | 2 | -2 | -1 | 10 | nt | nt
CCN(CC)CCn1c(NC(=O)c2ccc(Cl)cc2)nc2ccccc21 | -2 | -5 | -1 | 18* | -3 | 4 | nt | 12
O=C(/C=C/[C@H]1O[C@@H](n2ccc(=O)[nH]c2=O)[C@H](O)[C@@H]1O)NCCN1CCCCC1 | nt | nt | nt | 16* | nt | nt | -1 | -3
COc1ccc(CN(C)c2ncnc(N)n2)cc1 | 1 | 4 | 4 | 19* | 0 | 1 | -1 | -3
COc1ccc(-c2ccc(CN3C(C(C)C)C(=O)N(Cc4cn(Cc5ccco5)nn4)CCS3(=O)=O)cc2)cc1 (stereo unspecified) | nt | nt | nt | 18* | -2 | -5 | -1 | -3
COCCN(CC(=O)Nc1ccccc1C(F)(F)F)C(=O)/C=C/c1ccc2ccccc2n1 | 0 | nt | 8 | 1 | -4 | 21 | nt | nt
CCCN1C(=O)/C(=C/c2ccc(N3CCCC3)c(C)c2)NC1=S | -5 | nt | 0 | 17* | 0 | 14 | 0 | 9
CC(=O)Nc1ccc(NC(=O)CSc2nnc(C)c(=O)n2N)cc1 | 0 | -6 | 4 | 6 | -1 | 7 | nt | nt
Cc1ccc2[nH]c(-c3ccccc3)c(CN3CCCC3)c(=O)c2c1 | 2 | -2 | 7 | 20* | 1 | 20 | 0 | 11
CN(CCOc1cccc2ccccc12)Cc1ccccc1 | 3 | 7 | -20 | 15* | 1 | 0 | 0 | 19*
